Measured values reported in ChEMBL document CHEMBL4196230, “Design, Synthesis, and Blood-Brain Barrier Transport Study of Pyrilamine Derivatives as Histone Deacetylase Inhibitors” (ACS Med Chem Lett, 2018).

Tests used:
[1] = Substrate activity at PYSOCA in human CMEC/D3 cells assessed as transporter-mediated drug uptake measured for 2 mins at 37degC in presence of MPP+; type: ADME, cell-based
[2] = target: T1, Histone deacetylase 8 (Homo sapiens) (UniProt Q9BY41); test: Inhibition of recombinant human full length C-terminal His-tagged HDAC8 expressed in baculovirus infected insect cells at 30 uM using HDAC class 2a substrate measured after 30 mins by fluorescence assay relative to control
T1 sequence (whole entry): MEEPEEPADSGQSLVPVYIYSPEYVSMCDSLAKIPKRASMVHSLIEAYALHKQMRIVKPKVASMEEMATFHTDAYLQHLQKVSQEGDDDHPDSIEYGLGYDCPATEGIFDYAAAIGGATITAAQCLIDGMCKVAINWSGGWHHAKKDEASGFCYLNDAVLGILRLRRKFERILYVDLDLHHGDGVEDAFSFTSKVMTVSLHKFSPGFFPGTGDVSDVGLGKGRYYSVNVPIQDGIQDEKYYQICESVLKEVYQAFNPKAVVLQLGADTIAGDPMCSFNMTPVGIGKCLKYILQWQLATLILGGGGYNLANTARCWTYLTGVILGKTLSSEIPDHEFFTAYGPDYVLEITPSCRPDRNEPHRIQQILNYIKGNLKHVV

[3] = tested on: PYSOCA; test: Substrate activity at PYSOCA in human CMEC/D3 cells assessed as Km for transporter-mediated drug uptake measured for 2 mins at 37degC; type: ADME, cell-based; settings: hCMEC/D3 cells
Method in brief: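 Uptake by hCMEC/D3 cells measured over a range of concentrations at 37 °C for 2 min. Km and Vmax were obtained by fitting to Eq. 1. Mean ± S.E., n = 4.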

[4] = Substrate activity at PYSOCA in human CMEC/D3 cells assessed as transporter-mediated drug uptake clearance assessed per mg protein at 4degC measured up to 10 mins; type: ADME, cell-based
Method in brief: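 Uptake by hCMEC/D3 cells followed over time at 37 °C or 4 °C. Clearance was calculated from the initial linear slope, expressed per mg protein. Mean ± S.E., n = 4.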

[5] = target: Histone deacetylase 5 (Homo sapiens) (UniProt Q9UQL6); test: Inhibition of human recombinant HDAC5 expressed in baculovirus infected insect cells at 30 uM using HDAC class 2a substrate measured after 30 mins by fluorescence assay relative to control
Histone deacetylase 5 (Homo sapiens), sequence (Q9UQL6 whole entry): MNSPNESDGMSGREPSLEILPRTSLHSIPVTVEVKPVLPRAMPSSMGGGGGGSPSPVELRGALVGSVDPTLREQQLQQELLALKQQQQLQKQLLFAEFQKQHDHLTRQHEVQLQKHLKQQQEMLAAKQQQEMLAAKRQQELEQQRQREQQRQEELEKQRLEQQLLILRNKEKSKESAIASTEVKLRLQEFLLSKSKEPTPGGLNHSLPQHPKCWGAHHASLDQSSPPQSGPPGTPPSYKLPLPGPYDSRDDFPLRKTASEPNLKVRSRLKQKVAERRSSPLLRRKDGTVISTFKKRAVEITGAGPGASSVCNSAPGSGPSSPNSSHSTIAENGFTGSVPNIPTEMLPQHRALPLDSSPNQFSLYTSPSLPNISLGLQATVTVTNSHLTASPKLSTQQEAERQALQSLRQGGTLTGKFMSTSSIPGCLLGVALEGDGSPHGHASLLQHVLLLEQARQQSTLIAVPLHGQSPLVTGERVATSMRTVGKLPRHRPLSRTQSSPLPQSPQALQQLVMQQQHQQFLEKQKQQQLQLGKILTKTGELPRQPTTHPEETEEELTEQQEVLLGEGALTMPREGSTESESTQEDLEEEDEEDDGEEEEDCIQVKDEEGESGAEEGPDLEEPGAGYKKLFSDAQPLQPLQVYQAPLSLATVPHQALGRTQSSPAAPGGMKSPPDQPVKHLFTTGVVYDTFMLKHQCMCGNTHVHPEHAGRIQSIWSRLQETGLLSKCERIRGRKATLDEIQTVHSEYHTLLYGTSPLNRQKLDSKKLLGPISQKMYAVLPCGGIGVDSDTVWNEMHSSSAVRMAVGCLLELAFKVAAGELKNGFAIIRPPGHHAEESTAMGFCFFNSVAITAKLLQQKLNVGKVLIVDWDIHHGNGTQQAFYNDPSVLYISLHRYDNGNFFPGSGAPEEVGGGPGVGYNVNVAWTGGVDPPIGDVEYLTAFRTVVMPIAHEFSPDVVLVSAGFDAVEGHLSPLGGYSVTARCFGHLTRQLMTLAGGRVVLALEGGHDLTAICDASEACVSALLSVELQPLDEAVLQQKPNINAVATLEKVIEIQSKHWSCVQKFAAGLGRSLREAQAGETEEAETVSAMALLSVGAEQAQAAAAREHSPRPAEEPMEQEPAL

[6] = Substrate activity at PYSOCA in human CMEC/D3 cells assessed as transporter-mediated drug uptake measured for 2 mins at 37degC in presence of decynium-22; type: ADME, cell-based
[7] = target: T2, Protein deacetylase HDAC6 (Homo sapiens) (UniProt Q9UBN7); test: Inhibition of recombinant human HDAC6 expressed in baculovirus infected insect cells at 30 uM using HDAC substrate 3 measured after 30 mins by fluorescence assay relative to control
T2 sequence (whole entry): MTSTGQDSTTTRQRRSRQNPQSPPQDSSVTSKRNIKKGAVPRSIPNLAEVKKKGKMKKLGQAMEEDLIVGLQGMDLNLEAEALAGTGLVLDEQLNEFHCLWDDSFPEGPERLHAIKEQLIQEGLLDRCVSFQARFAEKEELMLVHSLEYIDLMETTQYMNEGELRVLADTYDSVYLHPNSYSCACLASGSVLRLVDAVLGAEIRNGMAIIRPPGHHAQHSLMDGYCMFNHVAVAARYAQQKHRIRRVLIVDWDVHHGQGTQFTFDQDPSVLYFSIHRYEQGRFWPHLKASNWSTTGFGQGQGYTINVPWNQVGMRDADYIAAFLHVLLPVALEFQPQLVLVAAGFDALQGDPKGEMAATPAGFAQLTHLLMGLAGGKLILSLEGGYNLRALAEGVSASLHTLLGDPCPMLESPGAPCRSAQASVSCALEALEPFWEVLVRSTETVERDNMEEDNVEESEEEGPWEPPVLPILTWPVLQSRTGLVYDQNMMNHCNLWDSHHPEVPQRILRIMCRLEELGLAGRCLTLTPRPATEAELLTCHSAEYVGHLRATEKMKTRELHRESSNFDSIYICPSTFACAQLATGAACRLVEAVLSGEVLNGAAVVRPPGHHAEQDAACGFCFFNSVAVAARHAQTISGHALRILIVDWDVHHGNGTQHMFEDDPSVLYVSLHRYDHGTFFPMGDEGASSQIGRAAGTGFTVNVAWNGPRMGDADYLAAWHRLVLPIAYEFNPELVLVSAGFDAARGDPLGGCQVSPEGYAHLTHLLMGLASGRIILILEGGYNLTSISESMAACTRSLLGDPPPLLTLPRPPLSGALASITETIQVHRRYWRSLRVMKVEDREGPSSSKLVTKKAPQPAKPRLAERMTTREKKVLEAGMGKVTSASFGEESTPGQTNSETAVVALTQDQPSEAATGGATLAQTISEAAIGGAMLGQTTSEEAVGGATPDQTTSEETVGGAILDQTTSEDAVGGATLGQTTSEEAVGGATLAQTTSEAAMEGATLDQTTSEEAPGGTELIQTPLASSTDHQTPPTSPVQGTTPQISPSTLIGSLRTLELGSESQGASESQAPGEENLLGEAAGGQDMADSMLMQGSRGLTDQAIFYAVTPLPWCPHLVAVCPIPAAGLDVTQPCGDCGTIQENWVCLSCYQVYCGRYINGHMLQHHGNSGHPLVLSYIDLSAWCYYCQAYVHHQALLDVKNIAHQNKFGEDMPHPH

[8] = Substrate activity at PYSOCA in human CMEC/D3 cells assessed as transporter-mediated drug uptake measured for 1 min at 37degC in presence of NH4Cl under intracellular alkalization condition; type: ADME, cell-based
Method in brief: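 hCMEC/D3 cells were pretreated in transport buffer with or without 30 mM NH4Cl. Uptake was then measured at 37 °C for 1 min with or without 30 mM NH4Cl (Control, Pre and Acute conditions). Mean ± S.E., n = 4.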

[9] = Substrate activity at PYSOCA in human CMEC/D3 cells assessed as transporter-mediated drug uptake measured for 2 mins at 37degC; type: ADME, cell-based
[10] = Substrate activity at PYSOCA in human CMEC/D3 cells assessed as transporter-mediated drug uptake measured for 2 mins at 37degC in presence of clonidine; type: ADME, cell-based
[11] = Substrate activity at PYSOCA in human CMEC/D3 cells assessed as transporter-mediated drug uptake measured for 2 mins at 37degC in presence of tramadol; type: ADME, cell-based
[12] = target: Histone deacetylase 3/Nuclear receptor corepressor 2 (HDAC3/NCoR2) (Homo sapiens, UniProt O15379); test: Inhibition of human full length C-terminal His-tagged HDAC3/N-terminal GST-tagged human NCOR2 (395 to 489 residues) co-expressed in baculovirus infected Sf9 insect cells using HDAC substrate 3 measured after 30 mins by fluorescence assay
Histone deacetylase 3/Nuclear receptor corepressor 2 (HDAC3/NCoR2), sequence (O15379 whole entry, the tested form may be a part): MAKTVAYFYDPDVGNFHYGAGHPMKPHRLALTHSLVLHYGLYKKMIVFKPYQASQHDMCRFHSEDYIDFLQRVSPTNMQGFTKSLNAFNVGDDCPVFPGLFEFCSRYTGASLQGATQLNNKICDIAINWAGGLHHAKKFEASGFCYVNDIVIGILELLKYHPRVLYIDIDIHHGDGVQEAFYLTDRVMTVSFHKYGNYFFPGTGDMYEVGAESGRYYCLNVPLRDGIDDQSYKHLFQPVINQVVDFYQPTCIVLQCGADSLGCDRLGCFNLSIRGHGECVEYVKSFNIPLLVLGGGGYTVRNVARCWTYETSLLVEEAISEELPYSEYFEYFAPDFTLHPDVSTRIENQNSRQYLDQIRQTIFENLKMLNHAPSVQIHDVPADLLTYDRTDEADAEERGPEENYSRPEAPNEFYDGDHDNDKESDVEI
Histone deacetylase 3/Nuclear receptor corepressor 2 (HDAC3/NCoR2), sequence (Q9Y618 whole entry, further chain, the tested form may be a part): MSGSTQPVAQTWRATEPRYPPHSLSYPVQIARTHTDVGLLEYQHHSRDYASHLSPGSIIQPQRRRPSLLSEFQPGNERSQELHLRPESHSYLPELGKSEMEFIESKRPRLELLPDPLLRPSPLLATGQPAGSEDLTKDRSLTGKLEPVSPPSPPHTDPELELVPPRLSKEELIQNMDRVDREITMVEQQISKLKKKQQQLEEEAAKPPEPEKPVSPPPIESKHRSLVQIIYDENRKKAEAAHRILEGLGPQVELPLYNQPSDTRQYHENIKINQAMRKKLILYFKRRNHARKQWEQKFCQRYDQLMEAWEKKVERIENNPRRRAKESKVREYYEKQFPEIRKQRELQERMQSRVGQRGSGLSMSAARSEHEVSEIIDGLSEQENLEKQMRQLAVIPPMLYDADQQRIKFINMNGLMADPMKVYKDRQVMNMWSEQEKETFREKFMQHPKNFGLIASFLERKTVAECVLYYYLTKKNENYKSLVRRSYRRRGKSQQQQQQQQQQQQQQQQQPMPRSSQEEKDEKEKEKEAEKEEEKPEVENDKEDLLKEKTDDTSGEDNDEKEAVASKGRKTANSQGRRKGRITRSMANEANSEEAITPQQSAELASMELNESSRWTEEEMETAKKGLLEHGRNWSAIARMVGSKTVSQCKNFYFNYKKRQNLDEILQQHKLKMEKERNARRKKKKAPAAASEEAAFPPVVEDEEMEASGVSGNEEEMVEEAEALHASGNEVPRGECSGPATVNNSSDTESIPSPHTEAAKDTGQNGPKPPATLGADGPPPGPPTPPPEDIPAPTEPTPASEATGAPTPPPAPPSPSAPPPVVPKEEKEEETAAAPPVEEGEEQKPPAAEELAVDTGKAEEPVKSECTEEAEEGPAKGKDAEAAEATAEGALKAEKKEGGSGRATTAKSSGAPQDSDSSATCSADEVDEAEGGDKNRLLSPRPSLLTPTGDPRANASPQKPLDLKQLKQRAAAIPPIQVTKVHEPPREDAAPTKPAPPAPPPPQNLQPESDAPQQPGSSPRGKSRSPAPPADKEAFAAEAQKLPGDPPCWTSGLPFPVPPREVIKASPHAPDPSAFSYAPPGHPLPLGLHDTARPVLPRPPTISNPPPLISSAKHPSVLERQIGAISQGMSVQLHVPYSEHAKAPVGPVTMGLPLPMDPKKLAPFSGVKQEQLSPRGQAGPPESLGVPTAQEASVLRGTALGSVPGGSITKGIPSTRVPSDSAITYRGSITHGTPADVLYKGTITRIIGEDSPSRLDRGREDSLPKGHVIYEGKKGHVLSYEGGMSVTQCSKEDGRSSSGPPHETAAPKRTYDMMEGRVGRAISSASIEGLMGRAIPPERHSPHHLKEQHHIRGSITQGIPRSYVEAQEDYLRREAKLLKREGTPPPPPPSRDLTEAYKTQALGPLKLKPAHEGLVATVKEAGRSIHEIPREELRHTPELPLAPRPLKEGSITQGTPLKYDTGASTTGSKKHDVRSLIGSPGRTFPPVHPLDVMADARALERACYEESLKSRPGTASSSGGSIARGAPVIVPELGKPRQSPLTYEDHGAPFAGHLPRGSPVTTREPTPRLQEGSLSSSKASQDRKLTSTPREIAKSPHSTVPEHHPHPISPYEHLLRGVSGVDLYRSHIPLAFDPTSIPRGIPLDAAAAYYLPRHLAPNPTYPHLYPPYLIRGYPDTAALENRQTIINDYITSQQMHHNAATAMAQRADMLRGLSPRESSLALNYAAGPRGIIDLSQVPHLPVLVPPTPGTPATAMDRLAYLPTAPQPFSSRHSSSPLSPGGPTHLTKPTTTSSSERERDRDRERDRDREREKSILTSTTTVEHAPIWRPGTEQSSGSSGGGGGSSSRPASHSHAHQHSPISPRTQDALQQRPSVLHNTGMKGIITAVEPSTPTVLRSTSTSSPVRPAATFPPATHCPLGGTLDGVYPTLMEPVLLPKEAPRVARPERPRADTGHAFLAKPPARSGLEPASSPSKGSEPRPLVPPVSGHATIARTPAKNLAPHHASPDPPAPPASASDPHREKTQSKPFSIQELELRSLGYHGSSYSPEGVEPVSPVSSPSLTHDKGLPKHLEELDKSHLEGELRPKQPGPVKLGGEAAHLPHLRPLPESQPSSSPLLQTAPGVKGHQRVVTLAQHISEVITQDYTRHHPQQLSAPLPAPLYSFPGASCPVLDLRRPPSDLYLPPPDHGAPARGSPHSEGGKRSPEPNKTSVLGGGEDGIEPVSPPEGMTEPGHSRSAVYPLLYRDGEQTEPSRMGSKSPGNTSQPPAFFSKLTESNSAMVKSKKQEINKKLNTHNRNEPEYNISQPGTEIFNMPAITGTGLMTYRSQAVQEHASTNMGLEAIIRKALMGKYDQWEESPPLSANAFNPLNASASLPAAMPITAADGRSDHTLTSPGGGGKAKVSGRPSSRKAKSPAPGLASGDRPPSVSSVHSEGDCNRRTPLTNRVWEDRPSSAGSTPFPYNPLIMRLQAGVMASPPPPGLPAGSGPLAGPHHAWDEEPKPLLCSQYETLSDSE

COc1ccc(CN(CCN(C)C)c2ccc(C(=O)Nc3ccccc3N)cn2)cc1
Activity [1]: Active
inhibition [2]: < 10%
Km at 2 min [3]: 326 µM
Activity [4]: Not Active
inhibition [5]: < 10%
Activity [6]: Active
inhibition [7]: < 10%
Activity [8]: Not Active
Activity [9]: Dose-dependent effect
Activity [10]: Not Active
Activity [11]: Not Active
IC50 [12]: 12 µM
